Assay results from paper PMC6287413 (Drug Design, Development and Therapy, 2018).
Where a SMILES comes first, the peptide text is derived from it.

molecular target: T1, PTP1B (Homo sapiens, UniProt P18031); assay: Inhibitory activity analysis with recombinant PTP1B phosphatase; format: biochemical
T1 sequence (P18031 1-435): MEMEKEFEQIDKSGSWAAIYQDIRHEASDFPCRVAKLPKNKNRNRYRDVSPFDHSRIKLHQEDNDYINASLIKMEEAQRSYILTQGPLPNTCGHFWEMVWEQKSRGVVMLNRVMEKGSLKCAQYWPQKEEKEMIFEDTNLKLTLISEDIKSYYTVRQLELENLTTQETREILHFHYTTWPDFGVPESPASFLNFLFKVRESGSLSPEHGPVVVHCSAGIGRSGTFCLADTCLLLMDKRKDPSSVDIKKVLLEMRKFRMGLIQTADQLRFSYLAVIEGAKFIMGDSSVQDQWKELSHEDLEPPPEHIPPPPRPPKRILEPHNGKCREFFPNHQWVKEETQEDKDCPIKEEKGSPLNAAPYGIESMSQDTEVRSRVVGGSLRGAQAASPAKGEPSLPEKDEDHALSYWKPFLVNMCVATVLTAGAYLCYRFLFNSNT
Outline: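 Recombinant phosphatase at 1.5 µg/mL […] final in 10 mM HEPES, pH 7.4. Each enzyme was left untreated (control) or treated with peptide solutions over a range of concentrations and incubation times, at 37°C. Para-nitrophenyl phosphate (2 mM) was the chromogenic substrate, read at 405 nm. Every experiment was run three or more times.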

IC50 [µM]	SMILES
52.6 ± 3.7	N[C@@H](CC(=O)O)C(=O)N[C@@H](Cc1ccccc1)C(=O)O [Asp-Phe] (H-Asp-Phe-OH)
52.1 ± 1.4	N[C@@H](Cc1ccccc1)C(=O)N[C@@H](CC(=O)O)C(=O)O [Phe-Asp] (H-Phe-Asp-OH)
255 ± 29.4	N[C@@H](Cc1ccccc1)C(=O)N[C@@H](CC(=O)O)C(=O)N[C@@H](Cc1ccccc1)C(=O)O [Phe-Asp-Phe] (H-Phe-Asp-Phe-OH)
104 ± 15.9	N[C@@H](Cc1ccccc1)C(=O)N[C@@H](Cc1ccccc1)C(=O)N[C@@H](CC(=O)O)C(=O)O [Phe-Phe-Asp] (H-Phe-Phe-Asp-OH)
